Data published in PMC3343186 (Nature, 2012).

Experiments:
REV-ERBα = biological target: T1, REV-ERBα (Homo sapiens, UniProt P20393); type: cell-based; details: HEK293 cells, comparison with SR9011 and SR9009
T1 sequence (P20393 284-614 limits assumed): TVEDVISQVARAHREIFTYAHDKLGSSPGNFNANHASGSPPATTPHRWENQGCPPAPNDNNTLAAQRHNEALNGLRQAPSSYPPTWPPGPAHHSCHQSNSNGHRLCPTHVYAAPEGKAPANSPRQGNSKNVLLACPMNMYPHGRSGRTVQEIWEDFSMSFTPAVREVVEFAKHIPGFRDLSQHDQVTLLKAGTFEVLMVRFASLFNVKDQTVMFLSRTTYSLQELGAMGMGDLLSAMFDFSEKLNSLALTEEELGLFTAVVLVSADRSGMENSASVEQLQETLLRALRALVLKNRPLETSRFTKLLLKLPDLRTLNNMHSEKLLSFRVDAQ

[1] = cited from earlier work
C57Bl6 mice [2] = assay: Circadian locomotor activity under L:D; type: in vivo; details: L:D 12h:12h, single injection
How it was run: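 Wheel-running actograms were recorded in C57Bl6 mice kept on 12:12 L:D after single i.p. injections of vehicle or test compound. The protocol was otherwise as in the constant-darkness wheel experiment. n=6-10.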

lean C57Bl6 mice = assay: Fasting plasma TG and Chol in lean C57Bl6 mice; type: in vivo; details: 100 mg/kg i.p. b.i.d., 10 days
How it was run: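 Lean C57Bl6 mice were given 100 mg/kg i.p. twice daily at CT0 and CT12 for 10 days, then fasting plasma triglycerides and total cholesterol were measured. Mean ± s.e.m., n=6-10.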

C57Bl6 mice [3] = assay: Circadian wheel running activity under constant darkness; type: in vivo; details: single dose 100 mg/kg i.p. at CT6
How it was run: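 C57Bl6 mice in wheel cages were kept 7 days on 12h:12h L:D, then moved to constant darkness. After 12 days in D:D, mice received a single i.p. injection of vehicle or test compound at CT6.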

[4] = system: metabolic genes in DIO mice tissues; assay: Metabolic gene expression in liver, WAT and skeletal muscle of DIO mice; type: in vivo; details: 100mg/kg i.p. b.i.d., 30 days
How it was run: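 Diet-induced obese C57BL6 mice, 20 weeks old, had 14 weeks on high-fat diet (20% carbohydrate, 60% fat) and continued on it under twice-daily i.p. dosing. Liver, WAT and skeletal muscle mRNA was quantified by QPCR, normalised to Cyclophilin b. n=6-10.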

ob/ob mice = assay: ob/ob mice, 12-day dosing; type: in vivo; details: 100 mg/kg i.p. b.i.d., 12-days
How it was run: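 Leptin-deficient ob/ob mice were dosed 100 mg/kg i.p. twice daily for 12 days. Body weight and body fat content were tracked; glucose and insulin tolerance were also assessed. Mean ± s.e.m., n=6-10.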

[5] = system: diet-induced obese C57BL6 mice; assay: Diet-induced obese mice, 30-day treatment; type: in vivo; details: DIO C57Bl6 mice, 100mg/kg i.p. b.i.d., 30 days
[6] = system: metabolic genes in skeletal muscle; assay: Circadian gene expression in skeletal muscle after single dose; type: in vivo, mice; details: single dose 100 mg/kg i.p. at CT0
How it was run: (§1)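 Male C57BL6 mice, 8-10 weeks, housed on 12h:12h L:D or in constant darkness, received a single 100 mg/kg i.p. dose at CT0. Groups (n=6) were sacrificed at CT0, CT6, CT12 and CT18; tissue mRNA measured by real-time QPCR. Data double plotted; mean ± s.e.m.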

[7] = system: clock and metabolic genes in the liver; assay: Circadian gene expression in liver after single dose; type: in vivo, mice
How it was run: as §1

[8] = system: REV-ERB responsive genes in the liver; assay: Expression of REV-ERB responsive genes in liver after 6-day dosing; type: in vivo, mice; details: various doses i.p., b.i.d., 6-days
C57Bl6 mice [9] = assay: Comprehensive laboratory animal monitoring system; type: in vivo
How it was run: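 C57Bl6 mice in CLAMS cages were dosed 100 mg/kg i.p. twice daily at CT0 and CT12 for 10 days. Oxygen consumption (VO2) and RER were recorded across diurnal and nocturnal phases. Fat mass was measured by DEXA after the run. Mean ± s.e.m., n=6-10.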

[10] = system: core clock genes in the hypothalamus; assay: Core clock gene expression in hypothalamus; type: in vivo, mice
Balb/c or C57Bl6 mice = assay: Body weight and fat mass in lean mice on chronic dosing; type: in vivo
How it was run: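 Balb/c mice given 100 mg/kg i.p. twice daily at CT0 and CT12 for 12 days; body weight and fat mass followed over treatment. Mean ± s.e.m., n=6-10 mice.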

[11] = system: metabolic genes in white adipose tissue (WAT); assay: Circadian gene expression in white adipose tissue after single dose; type: in vivo, mice
How it was run: as §1

SCN explants (Per2:luc) = assay: Bioluminescence of SCN explants from Per2:luc reporter mouse; type: cell-based; details: 5 μM
[12] = single dose 100 mg/kg i.p. at CT0
[13] = C57Bl6 mice, 100mg/kg i.p. b.i.d., 10 days
[14] = D:D, 100 mg/kg i.p. single dose at CT0

CC(C)(C)OC(=O)CN(Cc1ccc(Cl)cc1)Cc1ccc([N+](=O)[O-])s1 [GSK4112]
activity in GAL4-REV-ERBα and GAL4-REV-ERBβ cotransfection assays (REV-ERBα): limited activity | plasma exposure [1]: no plasma exposure

CCOC(=O)N1CCC(CN(Cc2ccc(Cl)cc2)Cc2ccc([N+](=O)[O-])s2)C1 (centres unmarked) [SR9009]
delay in the onset of locomotor activity (C57Bl6 mice [2]): 1 to 3 h | plasma total cholesterol (lean C57Bl6 mice): reduce the levels | plasma triglycerides (lean C57Bl6 mice): reduce the levels | locomotor activity during the subject dark phase (C57Bl6 mice [3]): loss of the subsequent active period | Cpt1b expression in skeletal muscle [4]: induced the expression | Fasn expression in liver [4]: significant decrease | Hk1 expression in skeletal muscle [4]: induced the expression | Hmgcr expression in liver [4]: significant decrease | Pkm2 expression in skeletal muscle [4]: induced the expression | Ppargc1b expression in skeletal muscle [4]: induced the expression | Scd1 expression in liver [4]: significant decrease | Srebf2 expression in liver [4]: significant decrease | Ucp3 expression in skeletal muscle [4]: induced the expression | expression of genes encoding enzymes involved in TG synthesis in WAT [4]: decrease in expression | glucose or insulin tolerance (ob/ob mice): no significant alterations | weight gain (ob/ob mice): suppressed the degree of weight gain | decrease in plasma insulin levels (trend) [5]: 35% | decrease in plasma leptin [5]: 80% | decrease in plasma total cholesterol (Chol) ([5]; fasting): 47% | decrease in plasma triglycerides (TGs) ([5]; fasting): 12% | reduction of plasma glucose ([5]; fasting): 19% | reduction of plasma non-esterified fatty acids (NEFA) ([5]; fasting): 23% | decrease in proinflammatory cytokine IL-6 ([5]; plasma): 72%

CCCCCNC(=O)N1CCC(CN(Cc2ccc(Cl)cc2)Cc2ccc([N+](=O)[O-])s2)C1 (centres unmarked) [SR9011]
delay in the onset of locomotor activity (C57Bl6 mice [2]): 1 to 3 h | plasma total cholesterol (lean C57Bl6 mice): reduce the levels | plasma triglycerides (lean C57Bl6 mice): reduce the levels | Cpt1b expression in skeletal muscle [6]: elevated | Hk1 expression in skeletal muscle [6]: increase | Pkm2 expression in skeletal muscle [6]: increase | Pppargc1b expression in skeletal muscle [6]: elevated | Ucp3 expression in skeletal muscle [6]: elevated | Nampt gene expression in the liver ([7]; single dose): suppressed the circadian rhythm | Nocturnin (Ccrn4l) expression in hepatic tissue ([7]; single dose): suppression | Bmal1 expression in liver [7, 12]: unaffected | Cyp7a1 expression in liver [7, 12]: decreased | Fasn expression in liver [7, 12]: phase shifted | Npas2 expression in liver [7, 12]: unaffected | Per2 expression pattern in liver [7, 12]: altered | Ppargc1a circadian expression in liver [7, 12]: suppressed | Ppargc1b circadian expression in liver [7, 12]: suppressed | Scd1 expression in liver [7, 12]: suppressed | Srebf1 expression in liver [7, 12]: suppressed | Srebf2 expression in liver [7, 12]: decreased | Hmgcr expression in liver ([7]; single dose 100 mg/kg i.p. at CT0, acute model): unaffected | Cyp7a1 expression in liver [8]: dose-dependently suppressed | Serpine1 expression in liver [8]: dose-dependent suppression | increase in nocturnal food consumption (C57Bl6 mice [9]; [13]): 10% | increase in oxygen consumption (VO2) (C57Bl6 mice [9]; [13]): 5% | rate of food intake (C57Bl6 mice [9]; [13]): no effect | respiratory exchange ratio (C57Bl6 mice [9]; [13]): no change | total daily food intake (C57Bl6 mice [9]; [13]): no effect | decrease in movement (C57Bl6 mice [9]; C57Bl6 mice, 100mg/kg i.p. b.i.d., 10 days, x-axis beam breaks): 15% | fat mass (DEXA) vs. vehicle (C57Bl6 mice [9]; after 10-day CLAMS experiment): decrease in fat mass | locomotor activity during the subject dark phase (C57Bl6 mice [3]): loss of the subsequent active period | circadian pattern of Rev-erbα expression in hypothalamus ([10]; D:D conditions): completely suppressed | Bmal1 expression in hypothalamus [10, 14]: left shift in the phase | Cry2 expression in hypothalamus [10, 14]: suppressed | Per2 expression amplitude in hypothalamus [10, 14]: enhanced | circadian pattern of expression of Npas2 in hypothalamus [10, 14]: completely eliminated | pattern of expression of Clock in hypothalamus [10, 14]: enhanced amplitude of the oscillation | circadian pattern of Rev-erbα expression in hypothalamus ([10]; L:D conditions): no effect | body weight and fat mass (Balb/c or C57Bl6 mice; 100mg/kg, i.p., b.i.d., 12 days): weight loss due to decreased fat mass | food intake (Balb/c or C57Bl6 mice; chronic administration, data not shown): not affected | Nocturnin (Ccrn4l) expression in adipose tissue ([11]; single dose): suppression | Dgat1 expression in WAT [11, 12]: suppressed | Dgat 2 expression in WAT [11, 12]: suppressed | Hsl expression in WAT [11, 12]: suppressed | Mgat circadian expression in WAT [11, 12]: disturbed | Plin1 expression in WAT [11, 12]: suppressed | amplitude of the oscillations in SCN explants (SCN explants (Per2:luc)): suppressed the amplitude | circadian oscillations in SCN explants (SCN explants (Per2:luc)): reversible inhibition of circadian oscillations | period of the oscillations in SCN explants (SCN explants (Per2:luc)): no effect on the period
